According to ChEMBL document CHEMBL1121573, “2-(Aminomethyl)phenols, a new class of saluretic agents. 1. Effects of nuclear substitution” (J Med Chem, 1980):
Values joined by “and” are separate entries in the source; they are usually repeats but may differ in a detail not shown here. Identical values can stand only once.

Key:
Canis familiaris [1] = experiment: Oral diuretic activity was evaluated by measuring Na+ excretion in dog at 0.312 mg/kg after ip administration; assay type: ADME, organism-based, Canis lupus familiaris, Urine; set-up: dose 0.312 mg/kg, route intraperitoneal; conditions: in vivo
How it was run: (§1)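 Spontaneous urine was pooled with bladder urine collected by catheterization at 6 h. Volume was measured and Na+, K+ and Cl− were determined by standard methods. Values are geometric means.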

Canis familiaris [2] = experiment: Oral diuretic activity was evaluated by measuring Na+ excretion in dog at 0.625 mg/kg after ip administration; assay type: ADME, organism-based, Canis lupus familiaris, Urine; set-up: dose 0.625 mg/kg, route intraperitoneal; conditions: in vivo; how it was run: as §1
Canis familiaris [3] = experiment: Oral diuretic activity was evaluated by measuring Na+ excretion in dog at 2 mg/kg after […]; assay type: ADME, organism-based, Canis lupus familiaris, Urine; set-up: dose 2 mg/kg; conditions: in vivo
How it was run: (§2)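 Dogs; spontaneous urine was pooled with bladder urine drained by catheter at the end of 6 h. Urine volume was measured, and aliquots were assayed for Na+, K+ and Cl− by standard methods. Values are geometric means, expressed as mequiv over 0–6 h.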

Canis familiaris [4] = experiment: Oral diuretic activity was evaluated by measuring K+ excretion in dog at 5 mg/kg after ip administration; assay type: ADME, organism-based, Canis lupus familiaris, Urine; set-up: dose 5 mg/kg, route intraperitoneal; conditions: in vivo; how it was run: as §1
Canis familiaris [5] = experiment: Oral diuretic activity was evaluated by measuring Na+ excretion in dog at 5 mg/kg after ip administration; assay type: ADME, organism-based, Canis lupus familiaris, Urine; set-up: dose 5 mg/kg; conditions: in vivo; how it was run: as §2
Canis familiaris [6] = experiment: Oral diuretic activity was evaluated by measuring K+ excretion in dog at 2 mg/kg after ip administration; assay type: ADME, organism-based, Canis lupus familiaris, Urine; set-up: dose 2 mg/kg, route intraperitoneal; conditions: in vivo; how it was run: as §1
Canis familiaris [7] = experiment: Oral diuretic activity was evaluated by measuring K+ excretion in dog at 0.312 mg/kg after ip administration; assay type: ADME, organism-based, Canis lupus familiaris, Urine; set-up: dose 0.312 mg/kg, route intraperitoneal; conditions: in vivo
Canis familiaris [8] = experiment: Oral diuretic activity was evaluated by measuring K+ excretion in dog at 0.625 mg/kg after […]; assay type: ADME, organism-based, Canis lupus familiaris, Urine; set-up: dose 0.625 mg/kg; conditions: in vivo; how it was run: as §1
Rattus norvegicus [9] = experiment: Compound administered orally was evaluated for salidiuretic activity measured as sodium ion excretion in Rat; assay type: ADME, organism-based, Urine; conditions: in vivo, po
How it was run: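 Female Charles-River rats (150–170 g), overnight on sugar diet with water ad libitum. Compound dissolved in DMF, diluted with water containing Tween 80 (final 4% DMF), given po in 5.0 mL; concurrent vehicle placebo. Three rats per metabolism cage; 0–5 h urine analysed for Na+, K+, Cl-. Values: mequiv × 100 per cage, geometric means of three cages per dose; scored 0–6 by Na+.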

Canis familiaris [10] = experiment: Oral diuretic activity was evaluated by measuring Cl- excretion in dog at 5 mg/kg after ip administration; assay type: ADME, organism-based, Canis lupus familiaris, Urine; set-up: dose 5 mg/kg, route intraperitoneal; conditions: in vivo
Canis familiaris [11] = experiment: Compound administered intravenously was evaluated for salidiuretic activity measured as sodium ion excretion in Dog; assay type: ADME, organism-based, Canis lupus familiaris, Urine; set-up: unit not given beside the values; conditions: in vivo, iv
How it was run: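 Conditioned female mongrel dogs, postabsorptive, water-loaded (500 mL po) 1 h before sodium pentobarbital anesthesia (30 mg/kg iv). Bladder catheter; creatinine 4 g sc; phosphate–mannitol buffer pH 7.4 infused (3.0 mL/min) throughout. […] Urine Na+ measured; response scored 0–6.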

Rattus norvegicus [12] = experiment: Oral diuretic activity was evaluated by measuring Cl- excretion in Rat at 27 mg/kg after ip administration; assay type: ADME, organism-based, Urine; set-up: dose 27 mg/kg, route intraperitoneal; conditions: in vivo
Rattus norvegicus [13] = experiment: Oral diuretic activity was evaluated by measuring Cl- excretion in Rat at 3 mg/kg after ip administration; assay type: ADME, organism-based, Urine; set-up: dose 3 mg/kg, route intraperitoneal; conditions: in vivo
Rattus norvegicus [14] = experiment: Oral diuretic activity was evaluated by measuring Cl- excretion in Rat at 81 mg/kg after ip administration; assay type: ADME, organism-based, Urine; set-up: dose 81 mg/kg, route intraperitoneal; conditions: in vivo
Canis familiaris [15] = experiment: Oral diuretic activity was evaluated by measuring Cl- excretion in dog at 0.312 mg/kg after ip administration; assay type: ADME, organism-based, Canis lupus familiaris, Urine; set-up: dose 0.312 mg/kg, route intraperitoneal; conditions: in vivo
Canis familiaris [16] = experiment: Oral diuretic activity was evaluated by measuring Cl- excretion in dog at 0.625 mg/kg after ip administration; assay type: ADME, organism-based, Canis lupus familiaris, Urine; set-up: dose 0.625 mg/kg, route intraperitoneal; conditions: in vivo
Canis familiaris [17] = experiment: Oral diuretic activity was evaluated by measuring Cl- excretion in dog at 2 mg/kg after ip administration; assay type: ADME, organism-based, Canis lupus familiaris, Urine; set-up: dose 2 mg/kg, route intraperitoneal; conditions: in vivo
Rattus norvegicus [18] = organism: Rattus norvegicus; experiment: Time taken for the decrease in arterial pressure was measured; assay type: functional, Artery
Rattus norvegicus [19] = experiment: Maximum fall in mean arterial blood pressure was measured in SH rats when compound was administered at 0.078 mg/kg perorally; assay type: functional; conditions: route oral
Rattus norvegicus [20] = experiment: Maximum fall in mean arterial blood pressure was measured in SH rats when compound was administered at 0.312 mg/kg perorally; assay type: functional; conditions: route oral
Rattus norvegicus [21] = experiment: Maximum fall in mean arterial blood pressure was measured in SH rats when compound was administered at […] mg/kg perorally; assay type: functional; conditions: route oral
Rattus norvegicus [22] = experiment: Oral diuretic activity was evaluated by measuring K+ excretion in Rat at 3 mg/kg after po administration; conditions: in vivo

Diuretic activity (Canis familiaris [1]): 13.76 | Diuretic activity (Canis familiaris [2]): 22.3 | Diuretic activity (Canis familiaris [3]): 44.9 | Diuretic activity (Canis familiaris [4]): 9.9 | Diuretic activity (Canis familiaris [5]): 56.8 | Diuretic activity (Canis familiaris [6]): 9.3 | Diuretic activity (Canis familiaris [7]): 4.34 | Diuretic activity (Canis familiaris [8]): 5.1 | Diuretic activity (Rattus norvegicus [9]): 6 | Diuretic activity (Canis familiaris [10]): 69.6 | Diuretic activity (Canis familiaris [11]): 6 | Diuretic activity (Rattus norvegicus [12]): 4.35 | Diuretic activity (Rattus norvegicus [13]): 2.11 | Diuretic activity (Rattus norvegicus [14]): 4.89 | Diuretic activity (Canis familiaris [15]): 19.28 | Diuretic activity (Canis familiaris [16]): 30.3 | Diuretic activity (Canis familiaris [17]): 57 | Diuretic activity (Rattus norvegicus [22]): 0.51
SMILES: CC(C)(C)c1cc(I)c(O)c(CN)c1.Cl
Duration (Rattus norvegicus [18]): 18 h and >24 h | MAP (Rattus norvegicus [19]): 16 mmHg | MAP (Rattus norvegicus [20]): 26 mmHg | MAP (Rattus norvegicus [21]): 38 mmHg
